Results taken from ChEMBL document CHEMBL4828738, “Design, synthesis and evaluation of novel 5-phenylthiophene derivatives as potent fungicidal of Candida albicans and antifungal reagents of fluconazole-resistant fungi” (Eur J Med Chem, 2021).
≈ marks a conversion by molar mass, not a printed value.

How the values were obtained:
Candida albicans [1] = test: Antifungal activity against Candida albicans CPCC400616 assessed as fungal growth inhibition by CLSI protocol based method; format: functional
Candida tropicalis = test: Antifungal activity against Candida tropicalis CGMCC 2.3739 assessed as fungal growth inhibition by CLSI protocol based method; format: functional
MCF7 = test: Cytotoxicity against human MCF7 cells assessed as reduction in cell viability measured after 96 hrs by MTT assay; format: ADME, cell-based; settings: MCF7, 96 h
A549 = test: Cytotoxicity against human A549 cells assessed as reduction in cell viability measured after 96 hrs by MTT assay; format: ADME, cell-based; settings: A549, 96 h
[2] = Metabolic stability in human plasma assessed as parent compound remaining after 120 mins by LC-MS/MS analysis; format: ADME, cell-free; settings: read-out: Stability
[3] = Metabolic stability in human plasma assessed as parent compound remaining after 60 mins by LC-MS/MS analysis; format: ADME, cell-free; settings: read-out: Stability
Nakaseomyces glabratus = test: Antifungal activity against Candida glabrata assessed as fungal growth inhibition by CLSI protocol based method; format: functional
Candida albicans [4] = test: Anti-biofilm activity in Candida albicans CPCC400616 assessed as inhibition of biofilm formation incubated for 24 hrs by XTT assay; format: functional
How it was run: (§1)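 C. albicans CPCC400616 suspension placed in wells at 37 °C. Non-adherent cells and medium were removed at 3, 6, 18 or 24 h and wells washed with PBS. Compounds were added at a range of concentrations in fresh RPMI 1640 and incubated a further 24 h at 37 °C. Biofilm metabolic activity was read by XTT reduction.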

Cryptococcus neoformans = test: Antifungal activity against Cryptococcus neoformans CGMCC2.3161 assessed as fungal growth inhibition by CLSI protocol based method; format: functional
[5] = Metabolic stability in human plasma assessed as half life after 60 mins by LC-MS/MS analysis; format: ADME, cell-free
Candida albicans [6] = test: Fungicidal activity in Candida albicans CPCC400616 assessed as reduction in viable colony formation measured within 16 hrs by time kill assay; format: functional; settings: time hrs <16
How it was run: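 Diluted samples were plated on PDA and incubated 24 h at 35 °C. CFU were counted and log10 CFU/mL was plotted against time. Detection limit was 100 CFU/mL. Run in triplicate.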

Candida albicans [7] = test: Anti-biofilm activity in Candida albicans CPCC400616 assessed as inhibition of biofilm formation incubated for 6 hrs by XTT assay; format: functional; how it was run: as §1
Candida albicans [8] = test: Antifungal activity against Candida albicans ATCC SC5314 assessed as fungal growth inhibition by CLSI protocol based method; format: functional
[9] = molecular target: T1, Lanosterol 14-alpha demethylase (Candida albicans (strain SC5314 / ATCC MYA-2876) (Yeast), UniProt P10613); test: Inhibition of CYP51 in Candida albicans assessed as 14alpha-methylfecosterol level at 0.015 ug/ml measured after 18 hrs by GC-MS analysis relative to control; parameters: scale not given: the % may be the effect or the level left; settings: at 0.015 µg/mL
T1 sequence (P10613 whole entry): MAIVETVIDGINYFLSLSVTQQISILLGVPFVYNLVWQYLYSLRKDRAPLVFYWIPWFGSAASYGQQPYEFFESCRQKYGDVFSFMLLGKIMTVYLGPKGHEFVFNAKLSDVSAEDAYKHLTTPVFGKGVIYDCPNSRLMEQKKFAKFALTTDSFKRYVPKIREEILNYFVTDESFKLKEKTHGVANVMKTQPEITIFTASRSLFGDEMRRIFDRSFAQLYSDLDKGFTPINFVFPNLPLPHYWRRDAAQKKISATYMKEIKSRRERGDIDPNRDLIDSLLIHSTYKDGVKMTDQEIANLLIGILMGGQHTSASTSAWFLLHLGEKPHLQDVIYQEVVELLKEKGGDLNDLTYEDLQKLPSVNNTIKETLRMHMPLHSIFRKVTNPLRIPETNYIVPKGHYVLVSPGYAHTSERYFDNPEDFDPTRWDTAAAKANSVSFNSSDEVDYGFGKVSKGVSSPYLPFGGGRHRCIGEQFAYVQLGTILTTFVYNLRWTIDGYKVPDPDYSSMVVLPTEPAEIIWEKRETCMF

Candida albicans [10] = test: Antifungal activity against fluconazole-resistant Candida albicans 901 assessed as fungal growth inhibition by CLSI protocol based method
Candida parapsilosis = test: Antifungal activity against Candida parapsilosis GIM2.190 assessed as fungal growth inhibition by CLSI protocol based method; format: functional; settings: Lodderomyces parapsilosis
[11] = molecular target: T1, Lanosterol 14-alpha demethylase; test: Inhibition of CYP51 in Candida albicans assessed as Eburicol level at 0.015 ug/ml measured after 18 hrs by GC-MS analysis relative to control; parameters: scale not given: the % may be the effect or the level left; settings: at 0.015 µg/mL
Candida albicans [12] = test: Anti-biofilm activity in Candida albicans CPCC400616 assessed as inhibition of biofilm formation incubated for 3 hrs by XTT assay; format: functional; how it was run: as §1
[13] = molecular target: T1, Lanosterol 14-alpha demethylase; test: Inhibition of CYP51 in Candida albicans assessed as other sterols level at 0.015 ug/ml measured after 18 hrs by GC-MS analysis relative to control; parameters: scale not given: the % may be the effect or the level left; settings: at 0.015 µg/mL
Pichia kudriavzevii = test: Antifungal activity against Candida krusei GIM2.1 assessed as fungal growth inhibition by CLSI protocol based method; format: functional
[14] = molecular target: T1, Lanosterol 14-alpha demethylase; test: Inhibition of CYP51 in Candida albicans assessed as lanosterol level at 0.015 ug/ml measured after 18 hrs by GC-MS analysis relative to control; parameters: scale not given: the % may be the effect or the level left; settings: at 0.015 µg/mL
Candida albicans [15] = test: Antifungal activity against fluconazole-resistant Candida albicans 904 assessed as fungal growth inhibition by CLSI protocol based method
Candida albicans [16] = test: Antifungal activity against fluconazole-resistant Candida albicans 103 assessed as fungal growth inhibition by CLSI protocol based method
THLE-2 = test: Cytotoxicity against human THLE-2 cells assessed as reduction in cell viability measured after 96 hrs by MTT assay; format: ADME, cell-based; settings: THLE-2, 96 h
Candida albicans [17] = test: Anti-biofilm activity in Candida albicans CPCC400616 assessed as inhibition of biofilm formation measured up to 24 hrs by XTT assay; format: functional, organism-based; settings: time hrs <=24
How it was run: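 C. albicans CPCC400616 suspension allowed to adhere in 96-well plates at 37 °C; non-adherent cells and medium removed after 3, 6, 18 or 24 h. Wells washed with PBS, compounds added at graded concentrations in fresh RPMI 1640, then incubated a further 24 h at 37 °C. Biofilm quantified semiquantitatively by XTT reduction. SMIC50 is the concentration inhibiting biofilm metabolic activity by 50%.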

Candida albicans [18] = test: Fungicidal activity in Candida albicans CPCC400616 assessed as reduction in viable colony formation measured after 24 hrs by time kill assay; format: functional, organism-based
Candida albicans [19] = test: Antifungal activity against fluconazole-resistant Candida albicans 632 assessed as fungal growth inhibition by CLSI protocol based method
[20] = molecular target: T1, Lanosterol 14-alpha demethylase; test: Inhibition of CYP51 in Candida albicans assessed as Ergosterol level at 0.015 ug/ml measured after 18 hrs by GC-MS analysis (reference value: 96.93 %); parameters: scale not given: the % may be the effect or the level left; settings: at 0.015 µg/mL
Candida albicans [21] = test: Antifungal activity against fluconazole-resistant Candida albicans 311 assessed as fungal growth inhibition by CLSI protocol based method
Candida albicans [22] = test: Fungicidal activity against Candida albicans ATCC SC5314 assessed as inhibition of visible fungal growth measured after 48 hrs; format: functional
Candida albicans [23] = test: Antifungal activity against fluconazole-resistant Candida albicans 100 assessed as fungal growth inhibition by CLSI protocol based method
Candida albicans [24] = test: Anti-biofilm activity in Candida albicans CPCC400616 assessed as inhibition of biofilm formation incubated for 18 hrs by XTT assay; format: functional; how it was run: as §1
CYP2D6 = CYP2D6 (Homo sapiens, UniProt P10635); test: Inhibition of CYP2D6 in human liver Microsome using dextromethorphan as substrate preincubated for 10 mins followed by NADPH addition and further incubated for 10 mins as substrate by LC-MS/MS analysis relative to control; settings: liver microsomes, probe dextromethorphan
Sequence of CYP2D6 (P10635 whole entry): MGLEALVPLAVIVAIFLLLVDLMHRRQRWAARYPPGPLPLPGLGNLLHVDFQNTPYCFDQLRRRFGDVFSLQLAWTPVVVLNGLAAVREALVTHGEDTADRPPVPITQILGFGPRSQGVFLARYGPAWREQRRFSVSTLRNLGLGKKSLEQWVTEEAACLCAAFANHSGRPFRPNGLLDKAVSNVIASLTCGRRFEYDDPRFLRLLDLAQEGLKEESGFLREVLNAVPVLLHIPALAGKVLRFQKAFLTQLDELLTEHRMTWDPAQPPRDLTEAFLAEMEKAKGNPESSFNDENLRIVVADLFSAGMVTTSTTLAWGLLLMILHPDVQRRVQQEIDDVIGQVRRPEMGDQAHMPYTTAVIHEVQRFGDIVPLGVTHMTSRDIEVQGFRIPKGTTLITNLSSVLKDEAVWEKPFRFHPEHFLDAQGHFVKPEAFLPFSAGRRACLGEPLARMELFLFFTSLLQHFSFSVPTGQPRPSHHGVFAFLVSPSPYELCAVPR

## Cc1ccc(C(=O)C(Cn2ccnc2)NC(=O)c2ccc(-c3ccc(Cl)cc3)s2)cc1 (stereo unspecified)
Candida albicans [1]
  MIC: < 0.03 µg/mL
Candida tropicalis
  MIC: < 0.03 µg/mL
MCF7
  IC50: > 30 µM
A549
  IC50: 19.1 µM
[2]
  remaining at 2 h: 89.5%
[3]
  remaining at 1 h: 93.1%
Nakaseomyces glabratus
  MIC: 0.25 µg/mL (≈ 0.556 µM)
Candida albicans [4]
  MBIC50: >64 µg/mL
Cryptococcus neoformans
  MIC: 0.5 µg/mL (≈ 1.11 µM)
[5]
  half-life: > 4.8 h
Candida albicans [6]
  Activity: 2 log10CFU/ml
Candida albicans [7]
  MBIC50: 8 µg/mL
Candida albicans [8]
  MIC: < 0.03 µg/mL
[9]
  Activity: 3.2%
Candida albicans [10]
  MIC: 1 µg/mL (≈ 2.22 µM)
Candida parapsilosis
  MIC: 0.5 µg/mL (≈ 1.11 µM)
[11]
  Activity: 31.02%
Candida albicans [12]
  MBIC50: 1 µg/mL
[13]
  Activity: 8.64%
Pichia kudriavzevii
  MIC: 1 µg/mL (≈ 2.22 µM)
[14]
  Activity: 42.91%
Candida albicans [15]
  MIC: 0.25 µg/mL (≈ 0.556 µM)
Candida albicans [16]
  MIC: 1 µg/mL (≈ 2.22 µM)
THLE-2
  IC50: 16.1 µM
Candida albicans [17]
  Activity: Dose-Dependent Effect
Candida albicans [18]
  Activity: Dose-Dependent Effect
Candida albicans [19]
  MIC: 1 µg/mL (≈ 2.22 µM)
[20]
  Activity: 5.06%
Candida albicans [21]
  MIC: 1 µg/mL (≈ 2.22 µM)
Candida albicans [22]
  MFC: 0.125 µg/mL (≈ 0.278 µM)
Candida albicans [23]
  MIC: 0.5 µg/mL (≈ 1.11 µM)

## C[C@@H](c1ncncc1F)[C@](O)(Cn1cncn1)c1ccc(F)cc1F [VORICONAZOLE]
Candida albicans [1]
  MIC: 0.125 µg/mL (≈ 0.358 µM)
Candida tropicalis
  MIC: 0.06 µg/mL (≈ 0.172 µM)
MCF7
  IC50: > 30 µM
A549
  IC50: > 30 µM
Nakaseomyces glabratus
  MIC: 0.125 µg/mL (≈ 0.358 µM)
Candida albicans [4]
  MBIC50: >64 µg/mL
Cryptococcus neoformans
  MIC: 0.06 µg/mL (≈ 0.172 µM)
Candida albicans [24]
  MBIC50: >64 µg/mL
Candida albicans [7]
  MBIC50: 32 µg/mL
Candida albicans [8]
  MIC: 0.06 µg/mL (≈ 0.172 µM)
Candida parapsilosis
  MIC: 0.06 µg/mL (≈ 0.172 µM)
Candida albicans [12]
  MBIC50: 16 µg/mL
Pichia kudriavzevii
  MIC: 0.125 µg/mL (≈ 0.358 µM)
THLE-2
  IC50: > 30 µM
Candida albicans [22]
  MFC: 8 µg/mL (≈ 22.9 µM)

## O=C(NC(Cn1ccnc1)C(=O)c1cccc(F)c1)c1ccc(-c2ccc(Cl)cc2)s1 (stereo unspecified)
Candida albicans [1]
  MIC: 0.125 µg/mL (≈ 0.275 µM)
Candida tropicalis
  MIC: 0.125 µg/mL (≈ 0.275 µM)
MCF7
  IC50: > 30 µM
A549
  IC50: 26.5 µM
[2]
  remaining at 2 h: 47.1%
[3]
  remaining at 1 h: 73.4%
Nakaseomyces glabratus
  MIC: 1 µg/mL (≈ 2.2 µM)
Candida albicans [4]
  MBIC50: >64 µg/mL
Cryptococcus neoformans
  MIC: 0.25 µg/mL (≈ 0.551 µM)
[5]
  half-life: 1.85 h
Candida albicans [24]
  MBIC50: >64 µg/mL
Candida albicans [7]
  MBIC50: 16 µg/mL
Candida albicans [8]
  MIC: 0.06 µg/mL (≈ 0.132 µM)
Candida albicans [10]
  MIC: 2 µg/mL (≈ 4.41 µM)
Candida parapsilosis
  MIC: 0.5 µg/mL (≈ 1.1 µM)
Candida albicans [12]
  MBIC50: 2 µg/mL
Pichia kudriavzevii
  MIC: 0.25 µg/mL (≈ 0.551 µM)
Candida albicans [15]
  MIC: 2 µg/mL (≈ 4.41 µM)
Candida albicans [16]
  MIC: 2 µg/mL (≈ 4.41 µM)
THLE-2
  IC50: 4.81 µM
Candida albicans [19]
  MIC: 0.5 µg/mL (≈ 1.1 µM)
Candida albicans [21]
  MIC: 1 µg/mL (≈ 2.2 µM)
Candida albicans [22]
  MFC: 25 µg/mL (≈ 55.1 µM)
Candida albicans [23]
  MIC: 2 µg/mL (≈ 4.41 µM)

## C=C[C@H]1C[N@@]2CC[C@H]1C[C@@H]2[C@@H](O)c1ccnc2ccc(OC)cc12 [QUINIDINE]
CYP2D6
  inhibition at 10 min: 96.2%
